This note sets out measurements from ChEMBL document CHEMBL2346536, “Biscatecholate-monohydroxamate mixed ligand siderophore-carbacephalosporin conjugates are selective sideromycin antibiotics that target Acinetobacter baumannii” (2013).

For test [1], the system named is Staphylococcus aureus. The test is described as follows: Antibacterial activity against Staphylococcus aureus SG 511 after 18 hrs by broth microdilution method. Type of test: functional. The note with it: SG 511, 18 h. An outline of the steps: (§1)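 Broth microdilution MICs per CLSI guidelines, read by visual end point; each compound tested in triplicate.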
(In general: Dilution methods test growth across graded concentrations, often in twofold steps.)

The next test relates to Escherichia coli. As to the kind of experiment: Antibacterial activity against Escherichia coli ATCC 25922 after 18 hrs by broth microdilution method. Type of test: functional. The settings on record: ATCC 25922, 18 h. The essentials:
as §1

Test [2] deals with Acinetobacter baumannii. As to the kind of experiment: Antibacterial activity against Acinetobacter baumannii ATCC 17961 after 18 hrs by broth microdilution method. The settings on record: ATCC 17961, 18 h. Type of test: functional. An outline of the steps:
as §1

The next test has as its system Pseudomonas aeruginosa. As to the kind of experiment: Antibacterial activity against Pseudomonas aeruginosa ATCC 27853 after 18 hrs by broth microdilution method. The test is classed as functional. The settings on record: ATCC 27853, 18 h. The essentials:
as §1

For a further test, the system named is Enterococcus faecium. The test is described as follows: Antibacterial activity against Enterococcus faecium NCTC 7171 after 18 hrs by broth microdilution method. Type of test: functional. The note with it: NCTC 7171, 18 h. An outline of the steps:
as §1

The test system of the next test is Klebsiella pneumoniae. The test is described as follows: Antibacterial activity against Klebsiella pneumoniae ATCC 700603 after 18 hrs by broth microdilution method. The note with it: ATCC 700603, 18 h. Type of test: functional. An outline of the steps: as §1
In a further test the test system is Klebsiella aerogenes. As to the kind of experiment: Antibacterial activity against Enterobacter aerogenes ATCC 35029 after 18 hrs by broth microdilution method. Type of test: functional. The note with it: ATCC 35029, 18 h. The essentials: as §1
Test [3] concerns Acinetobacter baumannii. The test is described as follows: Antibacterial activity against Acinetobacter baumannii ATCC 17961 in Fe(3)-deficient Mueller-Hinton no.2 broth media assessed as diameter of growth inhibition zone after 18 to 24 hrs by agar diffusion assay. Type of test: functional. An outline of the steps:
(§2)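 Modified Kirby–Bauer agar diffusion on Mueller–Hinton no. 2 agar, made iron-deficient with 100 μM 2,2′-bipyridine or iron-supplemented with 100 μM FeCl₃. Read-out was growth inhibition zone diameter (mm), averaged over three independent trials.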
Background: Agar diffusion results depend on both activity and mobility in agar.

Test [4] relates to Staphylococcus aureus. The test is described as follows: Antibacterial activity against Staphylococcus aureus SG 511 in Fe(3)-deficient Mueller-Hinton no.2 broth media assessed as diameter of growth inhibition zone after 18 to 24 hrs by agar diffusion assay. The test is classed as functional, organism-based. An outline of the steps:
as §2

Test [5] concerns Acinetobacter baumannii. The test is described as follows: Antibacterial activity against Acinetobacter baumannii ATCC 17961 in Fe(3)-deficient Mueller-Hinton no.2 broth media after 18 hrs by broth microdilution method. Type of test: functional. The note with it: ATCC 17961, 18 h. The essentials:
(§3)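 CLSI broth microdilution in cation-adjusted Mueller–Hinton no. 2 broth. The iron-deficient broth contained 100 μM 2,2′-bipyridine and the iron-supplemented broth 100 μM FeCl₃. MIC was read by visual end point, each compound in triplicate.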

The subject of test [6] is Acinetobacter baumannii. As to the kind of experiment: Antibacterial activity against Acinetobacter baumannii ATCC 17961 in Fe(3)-supplemented Mueller-Hinton no.2 broth media after 18 hrs by broth microdilution method. The test is classed as functional. The settings on record: ATCC 17961, 18 h. An outline of the steps: as §3
Test [7] concerns Staphylococcus aureus. The test is described as follows: Antibacterial activity against Staphylococcus aureus SG 511 in Fe(3)-deficient Mueller-Hinton no.2 broth media after 18 hrs by broth microdilution method. Type of test: functional. The note with it: SG 511, 18 h. An outline of the steps:
as §3

The subject of test [8] is Staphylococcus aureus. The test is described as follows: Antibacterial activity against Staphylococcus aureus SG 511 at 0.5 mM after 18 to 24 hrs by agar diffusion assay in presence of Fe3-complex of N-[5-(3-{[4-(2,3-Dihydroxy-benzoylamino)-butyl]-[3-(2,3-dihydroxy-benzoylamino)-propyl]-carbamoyl}-propionylamino)-pentyl]-N-hydroxy-succinamic acid. The test is classed as functional, organism-based. The essentials:
(§4)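 Paper-strip competition on agar. LB cultures grown 18–24 h were suspended in 0.9% saline at […] (0.5 McFarland), then 0.1 mL was mixed into 34 mL MHII agar + 2,2′-bipyridine at 47 °C. Strips were soaked in 0.5 mM sideromycin or 2.0 mM siderophore (1:10 DMSO:MeOH). Plates ran 37 °C for 18–24 h and were photographed at 48 h.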

For test [9], the system named is Acinetobacter baumannii. As to the kind of experiment: Antibacterial activity against Acinetobacter baumannii ATCC 17961 at 0.5 mM after 18 to 24 hrs by agar diffusion assay in presence of N-[5-(3-{[4-(2,3-Dihydroxy-benzoylamino)-butyl]-[3-(2,3-dihydroxy-benzoylamino)-propyl]-carbamoyl}-propionylamino)-pentyl]-N-hydroxy-succinamic acid. The test is classed as functional, organism-based. The essentials:
as §4

Test [10] relates to Staphylococcus aureus. As to the kind of experiment: Antibacterial activity against Staphylococcus aureus SG 511 in Fe(3)-supplemented Mueller-Hinton no.2 broth media after 18 hrs by broth microdilution method. The test is classed as functional. The note with it: SG 511, 18 h. The essentials:
as §3

For test [11], the system named is Acinetobacter baumannii. The test is described as follows: Antibacterial activity against Acinetobacter baumannii ATCC 17961 at 0.5 mM after 18 to 24 hrs by agar diffusion assay in presence of Fe3-complex of N-[5-(3-{[4-(2,3-Dihydroxy-benzoylamino)-butyl]-[3-(2,3-dihydroxy-benzoylamino)-propyl]-carbamoyl}-propionylamino)-pentyl]-N-hydroxy-succinamic acid. The test is classed as functional, organism-based. The essentials: as §4

For test [12], the system named is Staphylococcus aureus. As to the kind of experiment: Antibacterial activity against Staphylococcus aureus SG 511 at 0.5 mM after 18 to 24 hrs by agar diffusion assay in presence of N-[5-(3-{[4-(2,3-Dihydroxy-benzoylamino)-butyl]-[3-(2,3-dihydroxy-benzoylamino)-propyl]-carbamoyl}-propionylamino)-pentyl]-N-hydroxy-succinamic acid. Type of test: functional, organism-based. An outline of the steps:
as §4

Test [13] concerns Staphylococcus aureus. As to the kind of experiment: Antibacterial activity against Staphylococcus aureus SG 511 in Fe(3)-supplemented Mueller-Hinton no.2 broth media assessed as diameter of growth inhibition zone after 18 to 24 hrs by agar diffusion assay. The test is classed as functional, organism-based. The essentials:
as §2

Test [14] has as its system Acinetobacter baumannii. The test is described as follows: Antibacterial activity against Acinetobacter baumannii ATCC 17961 in Fe(3)-supplemented Mueller-Hinton no.2 broth media assessed as diameter of growth inhibition zone after 18 to 24 hrs by agar diffusion assay. Type of test: functional. The essentials:
as §2

In brackets after ≈: the same amount, converted by molar mass. Activity calls are given as the source filed them. No cut-off for these calls is given here.

By MIC is commonly meant the lowest concentration found to suppress growth. Low readings indicate inhibition by little substance, high ones a need for much substance. Consider `O=C(O)CCC(=O)N(O)CCCCCNC(=O)CCC(=O)N(CCCCNC(=O)c1cccc(O)c1O)CCCNC(=O)c1cccc(O)c1O`, for which the MIC against Staphylococcus aureus [1], with Escherichia coli, against Acinetobacter baumannii [2], in the test with Pseudomonas aeruginosa, with Enterococcus faecium and with Klebsiella pneumoniae was greater than 128 µM in each case. Besides, in the test on Klebsiella aerogenes, the MIC was greater than 128 µM.

`O=C(O)c1cn(C2CC2)c2cc(N3CCNCC3)c(F)cc2c1=O` [CIPROFLOXACIN]: the MIC in the test with Staphylococcus aureus [1] was 0.5 µM (≈ 0.166 µg/mL); in the test with Escherichia coli, less than 0.015 µM; against Acinetobacter baumannii [2], 0.25 µM (≈ 0.0828 µg/mL); in the test with Pseudomonas aeruginosa it was 0.125 µM (≈ 0.0414 µg/mL); with Enterococcus faecium, 8 µM (≈ 2.65 µg/mL); against Klebsiella pneumoniae, 0.25 µM (≈ 0.0828 µg/mL). Moreover, the MIC with Klebsiella aerogenes was less than 0.015 µM.

Turning to `O=C(CCC(=O)N(CCCCNC(=O)c1cccc(O)c1O)CCCNC(=O)c1cccc(O)c1O)NCCCCCN(O)C(=O)CCC(=O)N1CCN(c2cc3c(cc2F)c(=O)c(C(=O)O)cn3C2CC2)CC1`, the MIC with Staphylococcus aureus [1], against Escherichia coli, against Acinetobacter baumannii [2], in the test with Pseudomonas aeruginosa, against Enterococcus faecium and in the test on Klebsiella pneumoniae was greater than 128 µM each time. For the same compound, in the test on Klebsiella aerogenes, the MIC is greater than 128 µM.

As for `N[C@@H](C(=O)N[C@@H]1C(=O)N2C(C(=O)O)=C(Cl)CC[C@H]12)c1ccccc1` [LORACARBEF ANHYDROUS], the MIC against Staphylococcus aureus [1] is 1 µM (≈ 0.35 µg/mL); against Escherichia coli, 2 µM (≈ 0.7 µg/mL); against Acinetobacter baumannii [2], greater than 128 µM; in the test on Pseudomonas aeruginosa, greater than 128 µM; in the test on Enterococcus faecium, 32 µM (≈ 11.2 µg/mL); in the test with Klebsiella pneumoniae, 128 µM (≈ 44.8 µg/mL). For the same compound, in the test with Klebsiella aerogenes, the minimal inhibitory concentration (MIC) is greater than 128 µM.

Consider `O=C(CCC(=O)N(CCCCNC(=O)c1cccc(O)c1O)CCCNC(=O)c1cccc(O)c1O)NCCCCCN(O)C(=O)CCC(=O)N[C@H](C(=O)N[C@@H]1C(=O)N2C(C(=O)O)=C(Cl)CC[C@H]12)c1ccccc1`, for which the figures for the “diameter of the inhibition zone (DIZ)” value with Acinetobacter baumannii [3] and in the test with Acinetobacter baumannii [14] were 20.6 mm and 16.2 mm, respectively. The result in the test on Staphylococcus aureus [4], with Staphylococcus aureus [8], in the test with Staphylococcus aureus [12] and in the test with Staphylococcus aureus [13] was Active. Moreover, the minimum inhibitory concentration (MIC) is 32 µM (≈ 33.6 µg/mL) against Staphylococcus aureus [1]; 8 µM (≈ 8.4 µg/mL) against Escherichia coli; 0.125 µM (≈ 0.131 µg/mL) against Acinetobacter baumannii [2]; greater than 128 µM with Pseudomonas aeruginosa; 0.0078 µM (≈ 0.00819 µg/mL) against Acinetobacter baumannii [5]; greater than 128 µM in the test with Enterococcus faecium. Moreover, the MIC against Acinetobacter baumannii [6] is 0.5 µM (≈ 0.525 µg/mL); in the test with Staphylococcus aureus [7], 32 µM (≈ 33.6 µg/mL); in the test with Klebsiella pneumoniae it was greater than 128 µM; in the test with Staphylococcus aureus [10] it was 64 µM (≈ 67.2 µg/mL); in the test with Klebsiella aerogenes, greater than 128 µM. Further, the result with Acinetobacter baumannii [9] and with Acinetobacter baumannii [11] was inactive.
